Results as given in ChEMBL document CHEMBL4376859, “Prodrugs for nitroreductase-based cancer therapy-3: Antitumor activity of the novel dinitroaniline prodrugs/Ssap-NtrB enzyme suicide gene system: Synthesis, in vitro and in silico evaluation in prostate cancer” (Eur J Med Chem, 2020).
Activity calls are given as the source filed them. The rule behind the calls is not given here.

What was measured:
Hep 3B2 [1] = assay: Cytotoxicity against human Hep3B cells assessed as cell viability after 48 hrs by MTT assay; assay type: functional, cell-based
How it was run: (§1)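 Hep3B hepatoma, PC-3 prostate cancer and HUVEC (healthy control) cells were exposed to nitro compounds at 150, 75, 38, 19 and 9 µM for 24 h and 48 h. Viability was read by MTT assay, and IC50 values were derived from the growth inhibition curves.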

Putative nitroreductase [2] = biological target: T1, Putative nitroreductase (Staphylococcus saprophyticus subsp. saprophyticus (strain ATCC 15305 / DSM20229 / NCIMB 8711 / NCTC 7292 / S-41), UniProt Q4A0P1); assay: Substrate activity at Staphylococcus saprophyticus nitroreductase expressed in Escherichia coli BL21 (DE3) assessed as retention time by HPLC analysis; assay type: ADME
T1 sequence (Q4A0P1 whole entry): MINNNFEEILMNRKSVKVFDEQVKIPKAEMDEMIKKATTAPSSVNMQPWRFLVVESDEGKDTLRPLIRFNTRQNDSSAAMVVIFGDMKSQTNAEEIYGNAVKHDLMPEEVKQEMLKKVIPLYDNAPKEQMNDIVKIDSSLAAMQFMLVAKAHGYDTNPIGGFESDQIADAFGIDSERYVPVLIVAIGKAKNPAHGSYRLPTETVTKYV

HUVEC [3] = assay: Cytotoxicity against human HUVEC cells assessed as cell viability after 48 hrs by MTT assay; assay type: cell-based; conditions: Homo sapiens, HUVEC; how it was run: as §1
PC-3 [4] = assay: Cytotoxicity against human PC3 cells assessed as cell viability at 9 to 150 uM after 24 hrs by MTT assay relative to control; assay type: functional; how it was run: as §1
Hep 3B2 [5] = assay: Cytotoxicity against human Hep3B cells assessed as cell viability at 9 to 150 uM after 24 hrs by MTT assay relative to control; assay type: functional; how it was run: as §1
Putative nitroreductase [6] = biological target: T1, Putative nitroreductase; assay: Substrate activity at Staphylococcus saprophyticus nitroreductase NtrB assessed as enzyme specific activity using NADH as cofactor in Tris-Cl buffer at pH 7.5 by HPLC analysis; assay type: ADME
HUVEC [7] = assay: Cytotoxicity against human HUVEC cells assessed as cell viability after 24 hrs by MTT assay; assay type: cell-based; conditions: Homo sapiens, HUVEC; how it was run: as §1
PC-3 [8] = assay: Cytotoxicity against human PC3 cells assessed as cell viability after 48 hrs by MTT assay; assay type: functional, cell-based; how it was run: as §1
[9] = Substrate activity at Escherichia coli nitroreductase nfsA assessed as ratio of Kcat/Km using NADPH as cofactor in Tris-Cl buffer at pH 7.5 by spectrophotometric method based Michaelis-Menten plot analysis relative to CB1954/NfsB
[10] = biological target: T2, Oxygen-insensitive NAD(P)H nitroreductase (Escherichia coli K-12, UniProt P38489); assay: Substrate activity at Escherichia coli nitroreductase nfsB assessed as Kcat using NADH as cofactor in Tris-Cl buffer at pH 7.5 by spectrophotometric method; assay type: ADME
T2 sequence (P38489 whole entry): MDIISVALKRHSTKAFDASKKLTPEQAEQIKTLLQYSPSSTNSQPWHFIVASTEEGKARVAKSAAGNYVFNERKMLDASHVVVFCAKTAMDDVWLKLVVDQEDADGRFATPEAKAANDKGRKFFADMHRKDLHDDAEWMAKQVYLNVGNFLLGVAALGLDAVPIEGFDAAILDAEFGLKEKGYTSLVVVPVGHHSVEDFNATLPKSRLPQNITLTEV

nitroreductase nfsA = assay: Substrate activity at Escherichia coli nitroreductase nfsA assessed as Km using NADPH as cofactor in Tris-Cl buffer at pH 7.5 by spectrophotometry based Michaelis-Menten plot analysis; assay type: ADME; conditions: Escherichia coli nitroreductase nfsA enzyme
[11] = biological target: T2, Oxygen-insensitive NAD(P)H nitroreductase; assay: Substrate activity at Escherichia coli nitroreductase nfsB assessed as ratio of Kcat/Km using NADH as cofactor in Tris-Cl buffer at pH 7.5 by spectrophotometric method based Michaelis-Menten plot analysis; assay type: ADME
[12] = biological target: T2, Oxygen-insensitive NAD(P)H nitroreductase; assay: Substrate activity at Escherichia coli nitroreductase nfsB assessed as ratio of Kcat/Km using NADH as cofactor in Tris-Cl buffer at pH 7.5 by spectrophotometric method based Michaelis-Menten plot analysis relative to CB1954/NfsB; assay type: ADME
[13] = biological target: T2, Oxygen-insensitive NAD(P)H nitroreductase; assay: Substrate activity at Escherichia coli nitroreductase nfsB assessed as Km using NADH as cofactor in Tris-Cl buffer at pH 7.5 by spectrophotometric method based Michaelis-Menten plot analysis; assay type: ADME
[14] = Substrate activity at Escherichia coli nitroreductase nfsA assessed as Kcat using NADPH as cofactor in Tris-Cl buffer at pH 7.5 by spectrophotometric method; assay type: ADME
[15] = Substrate activity at Escherichia coli nitroreductase nfsA assessed as ratio of Kcat/Km using NADPH as cofactor in Tris-Cl buffer at pH 7.5 by spectrophotometry based Michaelis-Menten plot analysis; assay type: ADME
Putative nitroreductase [16] = biological target: T1, Putative nitroreductase; assay: Substrate activity at Staphylococcus saprophyticus nitroreductase NtrB assessed as ratio of Kcat/Km using NADPH as cofactor in Tris-Cl buffer at pH 7.5 incubated for 30 mins by HPLC analysis relative to CB1954/NfsB; assay type: ADME; conditions: pH 7.5, 0.5 h
Putative nitroreductase [17] = biological target: T1, Putative nitroreductase; assay: Binding affinity to Staphylococcus saprophyticus nitroreductase NtrB
Putative nitroreductase [18] = biological target: T1, Putative nitroreductase; assay: Substrate activity at Staphylococcus saprophyticus nitroreductase NtrB assessed as Kcat using NADPH as cofactor in Tris-Cl buffer at pH 7.5 incubated for 30 mins by HPLC analysis; assay type: ADME; conditions: pH 7.5, 0.5 h
[19] = biological target: T2, Oxygen-insensitive NAD(P)H nitroreductase; assay: Substrate activity at Escherichia coli nitroreductase nfsB assessed as ratio of Kcat/Km upto 1 mM using NADH as cofactor in sodium phosphate buffer at pH 7.5 incubated for 5 mins by RP-HPLC relative to CB1954/NfsB; assay type: ADME; conditions: pH 7.5, 5 min
[20] = biological target: T2, Oxygen-insensitive NAD(P)H nitroreductase; assay: Substrate activity at Escherichia coli nitroreductase nfsB assessed as Kcat upto 1 mM using NADH as cofactor in sodium phosphate buffer at pH 7.5 incubated for 5 mins by RP-HPLC; assay type: ADME; conditions: pH 7.5, 5 min
[21] = biological target: T2, Oxygen-insensitive NAD(P)H nitroreductase; assay: Substrate activity at Escherichia coli nitroreductase nfsB assessed as ratio of Kcat/Km upto 1 mM using NADH as cofactor in sodium phosphate buffer at pH 7.5 incubated for 5 mins by RP-HPLC; assay type: ADME; conditions: pH 7.5, 5 min
Putative nitroreductase [22] = biological target: T1, Putative nitroreductase; assay: Substrate activity at Staphylococcus saprophyticus nitroreductase NtrB assessed as ratio of Kcat/Km using NADPH as cofactor in Tris-Cl buffer at pH 7.5 incubated for 30 mins by HPLC analysis; assay type: ADME; conditions: pH 7.5, 0.5 h
PC-3 [23] = assay: Cytotoxicity against human PC3 cells assessed as reduction in cell viability after 48 hrs by SRB assay; assay type: functional, cell-based
How it was run: (§2)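 Compounds were reduced outside the cells by purified His-tag (Ni column) Ssap-NtrB. The reaction mix held 600 µM NADH and compound (150, 39, 9 µM, or 180, 18, 1.8 nM) and was applied to PC-3 cells. Controls were compound alone in 25 mM Tris/HCl pH 7.5, and enzyme alone at 31 µg/mL. After 48 h, SRB absorbance was read at 492 nm and converted to % viability.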

[24] = Cytotoxicity against human HUVEC cells assessed as cell viability at 9 to 150 uM after 48 hrs by MTT assay relative to control; assay type: cell-based; conditions: read-out: Activity; how it was run: as §1
Hep 3B2 [25] = assay: Cytotoxicity against human Hep3B cells assessed as cell viability at 9 to 150 uM after 48 hrs by MTT assay relative to control; assay type: functional; how it was run: as §1
PC-3 [26] = assay: Cytotoxicity against human PC3 cells assessed as cell viability at 9 to 150 uM after 48 hrs by MTT assay relative to control; assay type: functional; how it was run: as §1
Putative nitroreductase [27] = biological target: T1, Putative nitroreductase; assay: Substrate activity at Staphylococcus saprophyticus nitroreductase NtrB assessed as Kcat/Km using NADPH as cofactor in Tris-Cl buffer at pH 7.5 by HPLC analysis relative to CB1954/NfsB; assay type: ADME
PC-3 [28] = assay: Cytotoxicity against human PC3 cells […] Staphylococcus saprophyticus nitroreductase NtrB assessed as reduction in cell viability in presence of NADH as cofactor after 48 hrs by SRB assay; assay type: functional, cell-based; conditions: PC-3, 48 h; how it was run: as §2
[29] = Cytotoxicity against human HUVEC cells assessed as cell viability at 9 to 150 uM after 24 hrs by MTT assay relative to control; assay type: cell-based; conditions: read-out: Activity; how it was run: as §1

O=[N+]([O-])c1cc([N+](=O)[O-])c(Nc2ccc(O)cc2)cc1Nc1ccc(O)cc1
IC50 (Hep 3B2 [1]): 14.5 µM | Retention_time (Putative nitroreductase [2]): 21.2 min | IC50 (HUVEC [3]): 150 µM | Activity (PC-3 [4]): >80% | Activity (Hep 3B2 [5]): 51 - 80% | Activity (Putative nitroreductase [6]): 1.61 U/mg | IC50 (HUVEC [7]): 66.7 µM | IC50 (PC-3 [8]): Not Active

CS(=O)(=O)OCCN(CCBr)c1c(C(=O)NCCO)cc([N+](=O)[O-])cc1[N+](=O)[O-]
fold change (FC) [9]: 21.43 | Kcat [10]: 60 s⁻¹ | Km (nitroreductase nfsA): 100 µM | Kcat/Km [11]: 13000 M⁻¹ s⁻¹ | fold change (FC) [12]: 2.32 | Km [13]: 4500 µM | Kcat [14]: 12 s⁻¹ | Kcat/Km [15]: 120000 M⁻¹ s⁻¹

NC(=O)c1cc(N(CCCl)CCCl)c([N+](=O)[O-])cc1[N+](=O)[O-]
fold change (FC) (Putative nitroreductase [16]): 1.67 | Ki (Putative nitroreductase [17]): 7.28 µM | Kcat (Putative nitroreductase [18]): 0.8 s⁻¹ | fold change (FC) [19]: 1.89 | Kcat [20]: 26.4 s⁻¹ | Kcat/Km [21]: 10560 M⁻¹ s⁻¹ | Kcat/Km (Putative nitroreductase [22]): 9350 M⁻¹ s⁻¹

CC(C)Nc1ccc([N+](=O)[O-])cc1[N+](=O)[O-]
Activity (PC-3 [23]): inactive | Retention_time (Putative nitroreductase [2]): 17.94 min | viability at 48 h, up to 150 µM [24]: > 80% | Activity (PC-3 [4]): >80% | Activity (Hep 3B2 [25]): 51 - 80% | Activity (Hep 3B2 [5]): >80% | Activity (PC-3 [26]): >80% | fold change (FC) (Putative nitroreductase [27]): 0.74 | IC50 (PC-3 [28]): 9.77 µM | viability at 24 h, up to 150 µM [29]: > 80%
